Compound activity deposited in PubChem by several laboratories.
Only some compounds are listed: those with a hit (about 2.4% of all), similar ones and a draw of the others.
NR2E3 ag-1 – inhibitors of NR2E3-RetCOR corepressor binding, primary screen, NR2E3 agonist project, biochemical, TR-FRET, GST-NR2E3, biotin-RetCOR; 320,000 tested, 0.12% active; 1536-well; Photoreceptor-specific nuclear receptor (Homo sapiens), Q9Y5X4; inhibition of corepressor binding, % at 4.78 µM;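 active = percent inhibition above the cutoff of mean plus 3 SD of all tested compounds, set per screening campaign, cut at about 20% in these data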
Target sequence (Q9Y5X4 whole entry, looked up): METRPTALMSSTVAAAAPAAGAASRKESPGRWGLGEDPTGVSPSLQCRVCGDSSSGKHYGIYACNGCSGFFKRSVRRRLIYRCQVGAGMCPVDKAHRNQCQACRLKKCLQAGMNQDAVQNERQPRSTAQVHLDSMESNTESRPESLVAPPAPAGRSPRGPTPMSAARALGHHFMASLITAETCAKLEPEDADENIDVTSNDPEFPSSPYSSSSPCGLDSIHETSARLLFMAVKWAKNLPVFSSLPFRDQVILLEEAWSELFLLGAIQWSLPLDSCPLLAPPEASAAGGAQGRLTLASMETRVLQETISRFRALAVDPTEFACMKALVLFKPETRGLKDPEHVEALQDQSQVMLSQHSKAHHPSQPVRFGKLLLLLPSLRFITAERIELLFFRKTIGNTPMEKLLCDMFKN
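Test system – NR2E3–RetCOR corepressor complex · Quantity – NR2E3 fusion 1.35 nM · Buffer or medium – Tris pH 7.5 · Incubation – Compound–protein incubation for 5 h at 4 °C · Technique – TR-FRET, Eu(K)-anti-GST donor, streptavidin-D2 acceptor, ex 340, em 617/671 nm · Evaluation – percent inhibition of 671/617 nm emission ratio versus biotin and DMSO controls · Plate – 1536-well format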
MPTP inh – mitochondrial permeability transition pore inhibitors, primary screen, biochemical, isolated mouse mitochondria, absorbance. Ca2+ swelling absorbance, 30 min. inhibition, % at 10 µM. 360,000 tested, 1.4% active. AID 602449, 2012;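 active = inhibition of 50% or more, scaled per plate between neutral and stimulator controls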
Jurkat NFkB inh – inhibitors of induced NF-kB luciferase reporter, primary screen, TCR NF-kB activation inhibitor project, cell-based, luminescence, uHTS | Jurkat, PMA/ionomycin-induced NF-kB luciferase reporter | inhibition, % at 4 µM | 330,000 tested, 0.53% active | AID 435003, 2010; in the data active = inhibition above about 50%
NR2E3 ag-2 – NR2E3 agonists in two-hybrid cells, primary screen, cell-based, luminescence, CHO-S, Gal4-NCOR/VP16-NR2E3. luciferase. inhibition of corepressor binding, % at 3.98 µM. 360,000 tested, 0.35% active. Photoreceptor-specific nuclear receptor (Homo sapiens), Q9Y5X4;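 active = inhibition above the mean of all tested compounds plus 3 SD, cut at about 70% in these data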;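 note: higher means lower luciferase signal from less NR2E3 corepressor binding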
697 NFkB inh – inhibitors of PMA/ionomycin-induced NF-kB reporter, 697 cells, primary screen, B-cell NF-kB inhibitor project, cell-based, luminescence, uHTS. 330,000 tested, 0.33% active. 697 B-cell NF-kB luciferase reporter, 16 h. inhibition, % at 4 µM; in the data active = inhibition above about 35%
aDG glyco up – activators of alpha-DG glycosylation, primary screen, uHTS, Pro5-aDG cells, AlphaScreen; alpha-DG glycosylation AlphaScreen (IIH6); 0% Pro5, 100% B10-LARGE cell signal; activation, % at 10 µM; 360,000 tested, 0.22% active; AID 624168, 2012;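 active = activation of at least 8% versus controls, or a plate z-score of at least 8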;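 note: Pro5 are CHO cells carrying HIG-tagged alpha-DG that lacks glycosylation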
Jurkat NFkB conf – PMA/ionomycin-induced NF-kB reporter inhibitors, Jurkat retest, confirmation, T-cell NF-kB inhibitor project, cell-based, luminescence, single concentration; AID 435020, 2010; shares compounds with Jurkat NFkB inh; 2,700 tested, 27% active; inhibition, % at 4 µM; Jurkat NF-kB luciferase, 16 h;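 active = inhibition reaching about 45% at 4 µM in either replicate, limit read from the data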
A number is an active result; . = inactive; / = not tested or not shown.

SMILES	NR2E3 ag-1	MPTP inh	Jurkat NFkB inh	NR2E3 ag-2	697 NFkB inh	aDG glyco up	Jurkat NFkB conf
COc1cc(NC(=O)CSc2ncnc3sc4c(c23)CCCC4)c(C(=O)O)cc1OC	.	.	.	.	.	.	/
Cc1c(Br)c(O)c(Br)c2sc(=O)oc12	.	.	.	.	.	.	/
Cc1ccc(-c2cc(C(F)F)n3ncc(C(=O)N4CCc5ccccc54)c3n2)cc1	.	.	61	.	.	.	47
O=C(N/N=C/c1ccccn1)c1ccc(Cl)c(Cl)c1	.	.	70	.	.	.	.
COc1cc(C2=NOC(C(=O)NCc3ccc(F)cc3)C2)cc(OC)c1OC (stereo not given)	.	.	68	.	.	.	52
Cc1cc2nc(-c3ccco3)c(Cc3cccc(Cl)c3)n2c(C)c1Br	/	.	/	.	/	.	/
Cc1cc(NC(=O)CSc2nc3ccccc3c(=O)n2C2CCCC2)no1	.	.	64	.	.	.	51
COc1cccc(CNC(=O)c2ccc(NS(=O)(=O)c3ccc4[nH]c(=O)[nH]c4c3)cc2)c1	.	.	.	.	.	.	/
COc1cccc(NC(=O)N2CCc3nc(NCc4cccc(Oc5ccccc5)c4)ncc3C2)c1	/	.	/	.	/	.	/
Cc1csc(=O)n1CC(=O)OCC(=O)c1c(N)n(CC(C)C)c(=O)n(C)c1=O	.	.	.	.	.	.	/
O=S(=O)(c1cc(F)ccc1F)N1CCC2(CC1)OCCO2	.	.	.	.	.	.	/
C[C@@H]1C[C@@H]2OC(=O)[C@]3(C)[C@H]2[C@@H](OC3(C)O)[C@]2(C)C(=O)C=C[C@H]12 (stereo not given in full)	.	.	.	.	.	.	/
O=C(COc1cccc2cccnc12)N/N=C/c1ccccc1O	.	.	.	.	.	.	/
COc1ccc2cc(CCNC(=O)c3ccc(S(=O)(=O)N4CCOCC4)cc3)c(=O)[nH]c2c1	.	.	.	.	.	.	/
CC1CCCCN1S(=O)(=O)c1ccc2c(c1)C(C)(C)C(=O)N2C (stereo not given)	.	.	.	.	.	.	/
Cc1ccc(S(=O)(=O)N2CCOCC2)cc1C(=O)N(C)CCOc1ccc(Cl)cc1	.	.	.	.	.	.	/
C[C@]12CCC3C(CC[C@H]4CCCC[C@]34C)C1CC[C@@]2(O)CNCCO (stereo not given in full)	/	.	56.3	.	.	.	.
CCC1(C)Cc2ccccc2-c2nc[nH]c(=O)c21 (stereo not given)	.	.	.	.	.	.	/
Cc1noc(C)c1COc1ccccc1C(=O)N1CCN(c2cccc(C(F)(F)F)c2)CC1	.	.	55.4	.	.	.	.
CNC(=O)c1c(NC(=O)c2ccc(S(=O)(=O)N3CCCC3)cc2)sc2c1CCN(C(C)C)C2	.	/	.	/	.	/	/
CCNC(=S)N/N=C1\C(=O)c2cccc3cccc1c23	.	.	.	.	.	.	/
O=C(C#Cc1ccccc1)c1ccco1	.	.	51	.	.	.	.
CN(c1ccc(F)cc1)S(=O)(=O)c1ccc(Cl)c(C(=O)Nc2ccc3c(c2)CCC3)c1	.	.	.	.	.	.	/
COc1ccc(NS(=O)(=O)c2cc(-c3cnc(C4CC4)o3)ccc2C)cc1	.	.	59	.	.	.	49
CC(OC(=O)/C=C/c1ccco1)C(=O)NC1CCCCC1 (stereo not given)	/	.	/	.	/	.	/
Cc1ccc(CN2CCC(c3cc(-c4ccc(Cl)cc4)n[nH]3)CC2)cc1	.	.	.	.	.	.	/
O=c1[nH]c2ccc(NC(=S)Nc3ccccc3)cc2[nH]1	.	.	.	.	.	.	/
Cc1ccc2nc(NC(=O)COC(=O)CSc3nc(C)cc(C)n3)sc2c1	.	.	.	.	.	.	/
CC(C)CCN1C(=O)CSCC1(C)C(=O)NC(C)C (stereo not given)	/	.	/	/	/	.	/
